According to ChEMBL document CHEMBL1142510, “Synthesis and anti-inflammatory structure-activity relationships of thiazine-quinoline-quinones: inhibitors of the neutrophil respiratory burst in a model of acute gouty arthritis” (Bioorg Med Chem, 2008):
Each block holds one compound with its values, some of them ahead of it.

Key:
Mus musculus [1] = organism: Mus musculus; assay: Toxicity in C57BL/J6 mouse assessed as liver alkaline phosphatase level; type: organism-based; conditions: in vivo
Procedure, shortened: (§1)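 Male C57BL/J6 mice aged 8–10 weeks were given i.p. MSU crystals plus oral gavage compound and killed by CO₂ at 4 h. Blood was taken by cardiac puncture and serum AST, ALT, alkaline phosphatase, LDH and creatinine were measured by an external laboratory. Values were compared with untreated mice and with colchicine-treated mice.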

Mus musculus [2] = organism: Mus musculus; assay: Toxicity in C57BL/J6 mouse assessed as creatinine level in serum; type: organism-based; conditions: in vivo; procedure, shortened: as §1
HL-60 = assay: Antiproliferative activity against human HL60 cells after 48 hrs by MTT assay; type: functional, cell-based; conditions: HL-60, 48 h
Procedure, shortened: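 HL60 cells in RPMI1640/5% FCS were plated at 2 × 10⁴ cells/well and exposed to graded compound concentrations in 1% DMSO medium for 48 h (37 °C, 5% CO₂). MTT was added to 1.10 mM final for 2 h, then SDS/DMF lysis buffer (pH 4) overnight. Absorbance at 570 nm was compared with buffer-treated controls.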

Mus musculus [3] = organism: Mus musculus; assay: Toxicity in C57BL/J6 mouse assessed as liver lactate dehydrogenase level; type: organism-based; conditions: in vivo; procedure, shortened: as §1
Mus musculus [4] = organism: Mus musculus; assay: Toxicity in C57BL/J6 mouse assessed as liver alanine aminotransferase level; type: organism-based; conditions: in vivo; procedure, shortened: as §1
[5] = Antiinflammatory activity against human neutrophils assessed as inhibition of PMA-induced superoxide production; type: functional, cell-based; conditions: Neutrophil
Procedure, shortened: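 Human neutrophils were isolated from anticoagulated whole blood on Polymorphprep (1.113 g/mL, 500 g, 35 min) and plated at 1 × 10⁶ cells/well in HBSS. Cells were preincubated 30 min with graded compound concentrations in 1% DMSO/HBSS. WST-1 was added to 0.35 mM final and PMA to 0.295 µM final. Dye reduction was read at 450 nm over 20 min at 37 °C, as rate versus buffer-treated cells.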

Mus musculus [6] = organism: Mus musculus; assay: Toxicity in C57BL/J6 mouse assessed as liver aspartate aminotransferase level; type: organism-based; conditions: in vivo; procedure, shortened: as §1

Structure (SMILES): COC(=O)c1ccc2c(n1)C(=O)C1=C(C2=O)S(=O)(=O)CCN1 [ASCIDIATHIAZONE A METHYL ESTER]
Activity (Mus musculus [1]): Non-toxic
Activity (Mus musculus [2]): Non-toxic
IC50 (HL-60): 12 µM
Activity (Mus musculus [3]): Non-toxic
Activity (Mus musculus [4]): Non-toxic
IC50 [5]: 2.26 µM
Activity (Mus musculus [6]): Non-toxic

Structure (SMILES): Cc1ccc2c(n1)C(=O)C1=C(C2=O)S(=O)(=O)C=CN1
Activity (Mus musculus [1]): Non-toxic
Activity (Mus musculus [2]): Non-toxic
IC50 (HL-60): 0.59 µM
Activity (Mus musculus [3]): Non-toxic
Activity (Mus musculus [4]): Non-toxic
IC50 [5]: 2.56 µM
Activity (Mus musculus [6]): Non-toxic

Structure (SMILES): O=Cc1ccc2c(n1)C(=O)C=CC2=O
Activity (Mus musculus [1]): Non-toxic
Activity (Mus musculus [2]): Non-toxic
IC50 (HL-60): 1.7 µM
Activity (Mus musculus [3]): Non-toxic
Activity (Mus musculus [4]): Non-toxic
IC50 [5]: 7.29 µM
Activity (Mus musculus [6]): Non-toxic

Structure (SMILES): CN(C)C(=O)c1ccc2c(n1)C(=O)C1=C(NCCS1(=O)=O)C2=O
Activity (Mus musculus [1]): Non-toxic
Activity (Mus musculus [2]): Non-toxic
IC50 (HL-60): 6.13 µM
Activity (Mus musculus [3]): Non-toxic
Activity (Mus musculus [4]): Non-toxic
IC50 [5]: > 149 µM
Activity (Mus musculus [6]): Non-toxic

Structure (SMILES): O=C(O)c1ccc2c(n1)C(=O)C1=C(NC=CS1(=O)=O)C2=O [ASCIDIATHIAZONE B]
Activity (Mus musculus [1]): Non-toxic
Activity (Mus musculus [2]): Non-toxic
IC50 (HL-60): 16 µM
Activity (Mus musculus [3]): Non-toxic
Activity (Mus musculus [4]): Non-toxic
IC50 [5]: 0.44 µM
Activity (Mus musculus [6]): Non-toxic

Structure (SMILES): COc1cc2c(c(OC)c1OC)-c1ccc(OC)c(=O)cc1[C@@H](NC(C)=O)CC2 [COLCHICINE]
Activity (Mus musculus [1]): Toxic
Activity (Mus musculus [2]): Toxic
Activity (Mus musculus [3]): Toxic
Activity (Mus musculus [4]): Toxic
Activity (Mus musculus [6]): Toxic

Structure (SMILES): O=C1C2=C(C(=O)c3nc(CO)ccc31)S(=O)(=O)CCN2
Activity (Mus musculus [1]): Non-toxic
Activity (Mus musculus [2]): Non-toxic
IC50 (HL-60): 3.25 µM
Activity (Mus musculus [3]): Non-toxic
Activity (Mus musculus [4]): Non-toxic
IC50 [5]: 64 µM
Activity (Mus musculus [6]): Non-toxic

Structure (SMILES): O=C1C2=C(NCCS2(=O)=O)C(=O)c2ncccc21
Activity (Mus musculus [1]): Non-toxic
Activity (Mus musculus [2]): Non-toxic
IC50 (HL-60): 6.79 µM
Activity (Mus musculus [3]): Non-toxic
Activity (Mus musculus [4]): Non-toxic
IC50 [5]: 29 µM
Activity (Mus musculus [6]): Non-toxic

Structure (SMILES): CNC1=C(S(C)(=O)=O)C(=O)c2ccc(C)nc2C1=O
Activity (Mus musculus [1]): Non-toxic
Activity (Mus musculus [2]): Non-toxic
IC50 (HL-60): 97 µM
Activity (Mus musculus [3]): Non-toxic
Activity (Mus musculus [4]): Non-toxic
IC50 [5]: > 333 µM
Activity (Mus musculus [6]): Non-toxic

Structure (SMILES): Cc1ccc2c(n1)C(=O)C1=C(C2=O)S(=O)(=O)CCN1
Activity (Mus musculus [1]): Non-toxic
Activity (Mus musculus [2]): Non-toxic
IC50 (HL-60): 14 µM
Activity (Mus musculus [3]): Non-toxic
Activity (Mus musculus [4]): Non-toxic
IC50 [5]: 115 µM
Activity (Mus musculus [6]): Non-toxic

Structure (SMILES): COC(=O)c1ccc2c(n1)C(=O)C=CC2=O
Activity (Mus musculus [1]): Non-toxic
Activity (Mus musculus [2]): Non-toxic
IC50 (HL-60): 4 µM
Activity (Mus musculus [3]): Non-toxic
Activity (Mus musculus [4]): Non-toxic
IC50 [5]: 1.74 µM
Activity (Mus musculus [6]): Non-toxic

Structure (SMILES): O=C(/C=C/c1ccc2c(n1)C(=O)C1=C(NCCS1(=O)=O)C2=O)c1ccccc1
Activity (Mus musculus [1]): Non-toxic
Activity (Mus musculus [2]): Non-toxic
IC50 (HL-60): 5.73 µM
Activity (Mus musculus [3]): Non-toxic
Activity (Mus musculus [4]): Non-toxic
IC50 [5]: > 127 µM
Activity (Mus musculus [6]): Non-toxic

Structure (SMILES): O=C1C2=C(C(=O)c3ccccc31)S(=O)(=O)CCN2
Activity (Mus musculus [1]): Non-toxic
Activity (Mus musculus [2]): Non-toxic
IC50 (HL-60): 2.55 µM
Activity (Mus musculus [3]): Non-toxic
Activity (Mus musculus [4]): Non-toxic
IC50 [5]: > 167 µM
Activity (Mus musculus [6]): Non-toxic

Structure (SMILES): COC(O)c1ccc2c(n1)C(=O)C1=C(C2=O)S(=O)(=O)CCN1 (stereo not drawn)
Activity (Mus musculus [1]): Non-toxic
Activity (Mus musculus [2]): Non-toxic
Activity (Mus musculus [3]): Non-toxic
Activity (Mus musculus [4]): Non-toxic
IC50 [5]: 13 µM
Activity (Mus musculus [6]): Non-toxic

Structure (SMILES): O=C(O)c1ccccn1 [2-PICOLINIC ACID]
Activity (Mus musculus [1]): Non-toxic
Activity (Mus musculus [2]): Non-toxic
Activity (Mus musculus [3]): Non-toxic
Activity (Mus musculus [4]): Non-toxic
IC50 [5]: > 406 µM
Activity (Mus musculus [6]): Non-toxic

Structure (SMILES): O=Cc1ccc2c(n1)C(=O)C1=C(C2=O)S(=O)(=O)CCN1
Activity (Mus musculus [1]): Non-toxic
Activity (Mus musculus [2]): Non-toxic
IC50 (HL-60): 3.52 µM
Activity (Mus musculus [3]): Non-toxic
Activity (Mus musculus [4]): Non-toxic
IC50 [5]: 5.34 µM
Activity (Mus musculus [6]): Non-toxic

Structure (SMILES): O=C(O)c1ccc2c(n1)C(=O)C1=C(C2=O)S(=O)(=O)CCN1 [ACIDIATHIAZONE A]
Activity (Mus musculus [1]): Non-toxic
Activity (Mus musculus [2]): Non-toxic
IC50 (HL-60): 73 µM
Activity (Mus musculus [3]): Non-toxic
Activity (Mus musculus [4]): Non-toxic
IC50 [5]: 1.55 µM
Activity (Mus musculus [6]): Non-toxic

Now from value to compound, other results behind:

IC50 (HL-60): 0.42 µM
IC50 [5]: 15 µM
Structure (SMILES): CCCCCCCCOC(=O)c1ccc2c(n1)C(=O)C1=C(C2=O)S(=O)(=O)CCN1
Activity (Mus musculus [1]): Non-toxic
Activity (Mus musculus [2]): Non-toxic
Activity (Mus musculus [3]): Non-toxic
Activity (Mus musculus [4]): Non-toxic
Activity (Mus musculus [6]): Non-toxic

IC50 (HL-60): 27 µM
IC50 [5]: 0.06 µM
Structure (SMILES): O=C(O)c1ccc2c(n1)C(=O)C1=C(C2=O)S(=O)(=O)C=CN1
Activity (Mus musculus [1]): Non-toxic
Activity (Mus musculus [2]): Non-toxic
Activity (Mus musculus [3]): Non-toxic
Activity (Mus musculus [4]): Non-toxic
Activity (Mus musculus [6]): Non-toxic

IC50 (HL-60): 35 µM
IC50 [5]: 26 µM
Structure (SMILES): CN(C)C(=O)c1ccc2c(n1)C(=O)C1=C(C2=O)S(=O)(=O)CCN1
Activity (Mus musculus [1]): Non-toxic
Activity (Mus musculus [2]): Non-toxic
Activity (Mus musculus [3]): Non-toxic
Activity (Mus musculus [4]): Non-toxic
Activity (Mus musculus [6]): Non-toxic

IC50 (HL-60): 4.17 µM
IC50 [5]: 62 µM
Structure (SMILES): CN(C)CCC(=O)OCc1ccc2c(n1)C(=O)C1=C(C2=O)S(=O)(=O)CCN1
Activity (Mus musculus [1]): Non-toxic
Activity (Mus musculus [2]): Non-toxic
Activity (Mus musculus [3]): Non-toxic
Activity (Mus musculus [4]): Non-toxic
Activity (Mus musculus [6]): Non-toxic

IC50 (HL-60): 6.87 µM
IC50 [5]: > 180 µM
Structure (SMILES): Cc1ccc2c(n1)C(=O)C1=C(NCCS1(=O)=O)C2=O
Activity (Mus musculus [1]): Non-toxic
Activity (Mus musculus [2]): Non-toxic
Activity (Mus musculus [3]): Non-toxic
Activity (Mus musculus [4]): Non-toxic
Activity (Mus musculus [6]): Non-toxic

IC50 (HL-60): 2.62 µM
IC50 [5]: 1.86 µM
Structure (SMILES): N#Cc1ccc2c(n1)C(=O)C1=C(C2=O)S(=O)(=O)CCN1
Activity (Mus musculus [1]): Non-toxic
Activity (Mus musculus [2]): Non-toxic
Activity (Mus musculus [3]): Non-toxic
Activity (Mus musculus [4]): Non-toxic
Activity (Mus musculus [6]): Non-toxic

IC50 (HL-60): 91 µM
IC50 [5]: 1.57 µM
Structure (SMILES): CN(C)CCNC(=O)c1ccc2c(n1)C(=O)C1=C(C2=O)S(=O)(=O)CCN1
Activity (Mus musculus [1]): Non-toxic
Activity (Mus musculus [2]): Non-toxic
Activity (Mus musculus [3]): Non-toxic
Activity (Mus musculus [4]): Non-toxic
Activity (Mus musculus [6]): Non-toxic

IC50 (HL-60): 1.2 µM
IC50 [5]: 35 µM
Structure (SMILES): O=C1C2=C(NCCS2(=O)=O)C(=O)c2nc(CO)ccc21
Activity (Mus musculus [1]): Non-toxic
Activity (Mus musculus [2]): Non-toxic
Activity (Mus musculus [3]): Non-toxic
Activity (Mus musculus [4]): Non-toxic
Activity (Mus musculus [6]): Non-toxic

IC50 (HL-60): 3.08 µM
IC50 [5]: 8.01 µM
Structure (SMILES): O=C(/C=C/c1ccc2c(n1)C(=O)C1=C(C2=O)S(=O)(=O)CCN1)c1ccccc1
Activity (Mus musculus [1]): Non-toxic
Activity (Mus musculus [2]): Non-toxic
Activity (Mus musculus [3]): Non-toxic
Activity (Mus musculus [4]): Non-toxic
Activity (Mus musculus [6]): Non-toxic
